aDG glyco act: activators of alpha-DG glycosylation, primary screen, uHTS, Pro5-aDG cells, AlphaScreen; alpha-DG glycosylation AlphaScreen (IIH6); 0% Pro5, 100% B10-LARGE cell signal; activation, % at 10 µM; actives 0.22% (n = 360,000);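 active = activation of at least 8% versus controls, or a plate z-score of at least 8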;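 note: Pro5 are CHO cells carrying HIG-tagged alpha-DG that lacks glycosylation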
TPT1 inhibitor: Candida albicans TPT1 enzyme inhibitors, primary screen, biochemical, fluorescence polarization | tRNA 2'-phosphotransferase TPT1 (Candida albicans SC5314) | AID 1962, 2009 | recombinant caTPT1, FP RNA substrate dephosphorylation | actives 0.81% (n = 300,000) | inhibition, % at 5 µM;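 active = inhibition above the mean of all tested compounds plus 3 SD, set per screening campaign, cut at about 24% in these data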;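 note: plate controls were DMSO alone for no effect and ferristatin control at 100 nM for full effect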
CSN inh: inhibitors of CSN-mediated cullin deneddylation, primary screen, biochemical, fluorescence polarization, uHTS; COP9 signalosome complex subunit 5 (Homo sapiens), Q92905; Purified CSN, SCF-Nedd8-OG deneddylation; actives 0.38% (n = 360,000); inhibition, % at 12.5 µM;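 active = pattern-corrected inhibition above about 35%, with an unprinted fluorescence ratio check between 0.5 and 1.5, limit read from the data, passing the limit was not always enough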;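 note: 0% = enzyme with substrate and 100% = substrate without enzyme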
Target sequence (Q92905 whole entry, looked up, one chain of several): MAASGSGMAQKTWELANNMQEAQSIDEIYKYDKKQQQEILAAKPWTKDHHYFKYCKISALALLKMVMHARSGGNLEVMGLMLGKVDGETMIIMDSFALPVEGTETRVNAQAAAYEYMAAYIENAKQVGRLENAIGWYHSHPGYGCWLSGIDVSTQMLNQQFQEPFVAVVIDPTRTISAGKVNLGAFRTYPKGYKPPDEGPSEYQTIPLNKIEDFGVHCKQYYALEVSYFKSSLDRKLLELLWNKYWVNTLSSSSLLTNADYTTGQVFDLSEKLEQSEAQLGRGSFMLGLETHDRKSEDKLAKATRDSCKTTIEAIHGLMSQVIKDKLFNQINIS
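Assay system: purified human Csn5 enzyme expressed in HEK293T cells; measure: % inhibition; also added: SCFSkp2-Nedd8OG substrate at 10 nM final; technique: fluorescence polarization; times: reaction 90 min, room temperature; medium: Tris buffer pH 7.5, NaCl, DTT, Tween-20, trehalose, ovalbumin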
HNF4A DNA FP: change in binding of human HNF4A to DNA, primary screen, biochemical, fluorescence polarization, FITC-DNA; actives 0.3% (n = 360,000); activity change, % at 10 µM; 1 h; Hepatocyte nuclear factor 4-alpha (Homo sapiens), P41235; AID 1224865, 2016; in the data active = activity change above about 30%, passing the limit was not always enough
Rpn11 inh: Rpn11 (PSMD14) deubiquitinase inhibitors, primary screen, biochemical, fluorescence polarization, uHTS. AID 588493, 2011. human 26S proteasome, Ub4-pepOG fluorescence polarization; 20S core pre-blocked with epoxomicin. actives 0.59% (n = 360,000). 26S proteasome non-ATPase regulatory subunit 14 (Homo sapiens), O00487. inhibition, % at 20 µM;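 active = inhibition at 20 µM, scaled to each plate's controls, above about 33%, limit read from the data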
Target sequence (O00487 whole entry, looked up): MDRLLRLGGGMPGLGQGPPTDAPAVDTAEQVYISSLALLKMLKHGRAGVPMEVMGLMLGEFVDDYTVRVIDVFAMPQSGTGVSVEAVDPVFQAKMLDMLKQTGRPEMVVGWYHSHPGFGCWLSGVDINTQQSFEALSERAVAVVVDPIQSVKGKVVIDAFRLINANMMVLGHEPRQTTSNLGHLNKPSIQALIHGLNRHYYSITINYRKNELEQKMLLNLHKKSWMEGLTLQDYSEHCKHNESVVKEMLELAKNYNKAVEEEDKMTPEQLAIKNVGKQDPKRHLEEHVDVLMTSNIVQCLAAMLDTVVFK
Xi reactivation: activators of inactive X chromosome reactivation, primary screen, imaging, XiGFP fibroblasts, GFP high-content imaging, set 2; XiGFP mouse fibroblasts, % GFP-positive cells imaging, 3 d; cells co-treated with 5-aza-dC sensitizer; scaled so ellipticine positive control = 100%; activation, % at 7.58 µM; actives 0.055% (n = 360,000); AID 743238, 2013;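 active = mean normalized replicate activation at least 10% and every replicate at or above 10%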;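 note: 0% = median of on-plate neutral control wells and 100% = ellipticine 6 µM median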
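Schedule: 3 d treatment, 15 min room-temperature fixation; system: 68-5-11 XiGFP fibroblast line; buffer or medium: DMEM plus 5-aza-dC sensitizer; control set: ellipticine 6 µM positive control; compound: one concentration, pinned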
* = called active by the depositor. This is a sample that favours compounds with a hit; in the whole collection about 1.3% have one here.

Cc1oc(-c2ccc(Cl)cc2)cc1-c1nn2c(-c3ccoc3C)nnc2s1 was read as aDG glyco act 0, TPT1 inhibitor 19, CSN inh 36*, HNF4A DNA FP -27 and Rpn11 inh 25.
CCS(=O)(=O)N1N=C(c2cccc(NS(C)(=O)=O)c2)CC1c1ccc(C)cc1 (stereo unspecified) was read as aDG glyco act 0, TPT1 inhibitor 13, CSN inh 73*, HNF4A DNA FP 159 and Xi reactivation 0.
Screening O=C1/C(=C/c2ccc(O)cc2)COc2ccccc21 returned aDG glyco act 0, TPT1 inhibitor 4, CSN inh 89*, HNF4A DNA FP 5, Rpn11 inh 4 and Xi reactivation 0.
Screening O=C(Nc1cccc(-c2nc3ncccc3o2)c1)c1sc2cc(Cl)ccc2c1Cl returned aDG glyco act 0, TPT1 inhibitor 0, CSN inh 22, HNF4A DNA FP 176* and Rpn11 inh active.
`Cc1ccc(-c2nc(N3CCN(C)CC3)c3ccccc3n2)cc1` gave aDG glyco act 0, TPT1 inhibitor -1, CSN inh 3, HNF4A DNA FP -1, Rpn11 inh 4 and Xi reactivation 0.
CC(C)(C)NC(=O)C(c1ccc(-c2ccccc2)cc1)n1c(=O)c(-c2ccco2)nc2ccccc21 (stereo unspecified) was read as aDG glyco act 0, CSN inh 28, HNF4A DNA FP 46* and Xi reactivation 0.
For C#CCOCCOCCOCCNc1nc(N2CCN(C(=O)CCCCCCCCCCNC(=O)[C@H]([C@@H](C)CC)n3cc(CCCCCN)nn3)CC2)nc(N2CCN(C(=O)CCCCCCCCCCNC(=O)[C@H]([C@@H](C)CC)n3cc(CCCCN=C(N)N)nn3)CC2)n1 the results were aDG glyco act 0, TPT1 inhibitor 0, CSN inh 116*, HNF4A DNA FP 153 and Rpn11 inh 88*.
`COc1cc2c(cc1OC)C(c1ccc(-c3cc(Cl)ccc3Cl)o1)=NCC2` gave aDG glyco act 0, TPT1 inhibitor 22, CSN inh 6, HNF4A DNA FP 38* and Rpn11 inh -42.
For CCOc1ccc(NC(=O)c2ccc(NC(=O)c3ccc(NC(N)=O)cc3)cc2)cc1 the results were aDG glyco act 0, CSN inh 19, HNF4A DNA FP -13, Rpn11 inh 106* and Xi reactivation 0.
CC(C)[C@H]1CN=C2N(C[C@H](C)NC(=O)CCC3CCCCC3)[C@H](Cc3ccc(O)cc3)CN21 was read as aDG glyco act 0, TPT1 inhibitor 1, CSN inh 74*, HNF4A DNA FP 26, Rpn11 inh 4 and Xi reactivation 0.
For C#CCOCCOCCOCCNc1nc(N2CCN(C(=O)[C@H](CCCCN)n3cc([C@@H](N)C(C)CC)nn3)CC2)nc(N2CCN(C(=O)[C@H](Cc3cc4ccccc4[nH]3)n3cc([C@@H](N)CC(C)C)nn3)CC2)n1 (stereo partly specified) the results were aDG glyco act 0, TPT1 inhibitor -3, CSN inh 45*, HNF4A DNA FP 49* and Rpn11 inh 23.
For CCOC(=O)c1ccc(N/C=C/C(=O)c2ccc(OC)c(OC)c2)cc1 the results were aDG glyco act 0, TPT1 inhibitor 1, CSN inh 101*, HNF4A DNA FP -2 and Rpn11 inh 2.
Screening CCN(CC)c1ccc(-c2nn3c(-c4ccccc4OC)nnc3s2)cc1 returned aDG glyco act 0, TPT1 inhibitor 2, CSN inh 1, HNF4A DNA FP -1 and Rpn11 inh 12.
C[C@@H]1CN([C@H](C)CO)C(=O)c2cc(-c3cccc(C#N)c3)cnc2O[C@@H]1CN(C)C(=O)c1ccccn1 was read as Xi reactivation 0.
For COCC(=O)N(C)C[C@H]1Oc2cc(C#CCC3CCCC3)ccc2S(=O)(=O)N([C@@H](C)CO)C[C@@H]1C the results were Xi reactivation 1.
Screening Cc1cccn2c(=O)c(C=O)c(NCc3ccccc3)nc12 returned aDG glyco act 0, TPT1 inhibitor 0, CSN inh 1, HNF4A DNA FP 3, Rpn11 inh -19 and Xi reactivation 0.
Cn1cccc1-c1nc2ccc(NC(=O)c3ccco3)cc2[nH]1 was read as aDG glyco act 0, TPT1 inhibitor 3, CSN inh 3, HNF4A DNA FP 0 and Rpn11 inh 5.
Screening O=C(C[C@H]1C[C@H]2c3cc(NC(=O)CC4CC4)ccc3O[C@H]2[C@@H](CO)O1)NCc1ccncc1 returned Xi reactivation 0.
`O=C1C=C(N(CCO)Cc2ccccc2)c2ccccc2C1=O` gave aDG glyco act 14*, CSN inh 17, HNF4A DNA FP 2 and Rpn11 inh 3.
`CC[C@H]1CC=CC[C@H](C)Oc2ccccc2C(=O)N(C)[C@@H](Cc2ccccc2)C(=O)N1` (mixture of isomers) gave Xi reactivation 0.

Source: PubChem BioAssay
